Experimental data as given in ChEMBL document CHEMBL1772961, “Discovery of dual target inhibitors against cyclooxygenases and leukotriene A4 hydrolyase” (J Med Chem, 2011).
pIC50: −log10 of the molar value.

Key:
[1] = biological target: T1, Prostaglandin G/H synthase 2 (Homo sapiens, UniProt P35354); assay: Inhibition of COX2 in human whole blood assessed as inhibition of LPS-induced PGE2 production after 24 hrs by ELISA
T1 sequence (P35354 whole entry): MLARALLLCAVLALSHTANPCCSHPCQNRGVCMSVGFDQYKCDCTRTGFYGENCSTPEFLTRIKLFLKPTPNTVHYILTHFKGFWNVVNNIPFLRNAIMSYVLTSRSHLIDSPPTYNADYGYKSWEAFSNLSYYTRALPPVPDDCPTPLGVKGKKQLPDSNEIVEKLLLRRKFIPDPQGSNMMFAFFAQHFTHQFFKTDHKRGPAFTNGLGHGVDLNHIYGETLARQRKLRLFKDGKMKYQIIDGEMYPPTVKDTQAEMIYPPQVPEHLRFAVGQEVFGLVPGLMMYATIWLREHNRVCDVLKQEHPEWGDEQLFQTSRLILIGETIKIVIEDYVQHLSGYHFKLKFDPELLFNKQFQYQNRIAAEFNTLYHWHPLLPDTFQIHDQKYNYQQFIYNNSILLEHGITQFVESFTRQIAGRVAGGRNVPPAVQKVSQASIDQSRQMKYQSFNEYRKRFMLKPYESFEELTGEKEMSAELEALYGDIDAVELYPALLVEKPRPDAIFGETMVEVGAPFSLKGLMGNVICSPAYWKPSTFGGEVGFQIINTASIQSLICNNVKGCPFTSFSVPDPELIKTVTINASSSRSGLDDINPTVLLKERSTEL

[2] = biological target: Prostaglandin G/H synthase 1 (Homo sapiens, UniProt P23219); assay: Inhibition of purified COX1 assessed as formation of oxidized TMPD during reduction og PGG2 to PGH2 preincubated for 15 mins by chromogenic assay
Prostaglandin G/H synthase 1, sequence (P23219 whole entry): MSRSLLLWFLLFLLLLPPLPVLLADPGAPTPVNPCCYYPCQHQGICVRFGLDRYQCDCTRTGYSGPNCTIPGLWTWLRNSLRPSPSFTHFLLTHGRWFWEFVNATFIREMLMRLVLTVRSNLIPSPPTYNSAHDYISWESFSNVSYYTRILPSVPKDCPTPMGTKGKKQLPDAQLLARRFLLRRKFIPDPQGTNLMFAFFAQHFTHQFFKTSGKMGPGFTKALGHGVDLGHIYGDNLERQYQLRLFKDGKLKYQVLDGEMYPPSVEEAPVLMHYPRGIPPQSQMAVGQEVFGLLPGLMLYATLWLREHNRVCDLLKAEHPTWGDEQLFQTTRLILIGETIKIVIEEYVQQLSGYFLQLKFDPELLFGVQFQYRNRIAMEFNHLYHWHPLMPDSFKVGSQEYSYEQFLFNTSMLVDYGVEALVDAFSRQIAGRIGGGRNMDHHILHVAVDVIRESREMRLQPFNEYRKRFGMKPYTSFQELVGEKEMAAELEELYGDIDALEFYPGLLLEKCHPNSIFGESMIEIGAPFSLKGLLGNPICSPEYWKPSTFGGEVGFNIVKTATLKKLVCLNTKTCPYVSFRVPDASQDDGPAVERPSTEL
Outline: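 Purified COX-1, approx 20 units, in 100 mM Tris pH 8 with 2 mM genapol X-100 and 1 μM hematin. Compounds in DMSO (5% final) preincubated 15 min at 25 °C. TMPD then added, reaction started with arachidonic acid. Initial rate of TMPD oxidation read at 610 nm over first 36 s. Nonenzymatic oxidation without enzyme subtracted before computing percent inhibition.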

[3] = biological target: T1, Prostaglandin G/H synthase 2; assay: Inhibition of purified COX2 assessed as formation of oxidized TMPD during reduction og PGG2 to PGH2 preincubated for 15 mins by chromogenic assay
[4] = biological target: T2, Leukotriene A-4 hydrolase (Homo sapiens, UniProt P09960); assay: Inhibition of LTA4 hydrolase in human whole blood assessed as inhibition of calcium ionophore A23187-induced LTB4 production after 0.5 hrs by ELISA
T2 sequence (P09960 whole entry): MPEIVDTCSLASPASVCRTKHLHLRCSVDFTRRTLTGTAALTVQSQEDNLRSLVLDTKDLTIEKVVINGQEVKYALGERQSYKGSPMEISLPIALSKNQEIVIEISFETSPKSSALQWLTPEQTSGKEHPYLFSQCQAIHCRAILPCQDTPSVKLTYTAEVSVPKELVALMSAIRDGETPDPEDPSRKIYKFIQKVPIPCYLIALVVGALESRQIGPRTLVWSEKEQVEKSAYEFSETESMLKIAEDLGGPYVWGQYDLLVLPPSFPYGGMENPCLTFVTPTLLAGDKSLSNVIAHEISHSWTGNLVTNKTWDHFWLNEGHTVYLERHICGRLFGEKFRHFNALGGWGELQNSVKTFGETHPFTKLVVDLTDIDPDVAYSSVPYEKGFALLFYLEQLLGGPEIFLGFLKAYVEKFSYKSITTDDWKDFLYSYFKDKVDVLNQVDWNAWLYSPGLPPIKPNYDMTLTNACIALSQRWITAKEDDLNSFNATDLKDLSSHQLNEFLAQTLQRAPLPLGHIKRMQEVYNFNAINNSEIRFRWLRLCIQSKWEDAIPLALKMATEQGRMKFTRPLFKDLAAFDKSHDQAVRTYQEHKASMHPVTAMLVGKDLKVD

[5] = biological target: T2, Leukotriene A-4 hydrolase; assay: Inhibition of human LTA4 hydrolase activity assessed as LTB4 production after 15 mins by ELISA

Row | SMILES | pIC50 [1] | pIC50 [2] | pIC50 [3] | pIC50 [4] | pIC50 [5]
1 | O=[N+]([O-])c1ccccc1Oc1ccc(OCCN2CCCC2)cc1 | 5.08 | 4.21 | 5.11 | 5.16 | 6.17
2 | O=[N+]([O-])c1ccc(Oc2ccc(OCCN3CCCC3)cc2)cc1 | < 4.00 | 4.69 | 4.45 | 6.16 | 6.43
3 | O=[N+]([O-])c1ccc(Oc2ccc(OCCN3CCCC3)cc2)c([N+](=O)[O-])c1 | < 4.00 | < 4.00 | < 4.00 | < 4.00 | < 4.00
4 | CS(=O)(=O)c1ccccc1Oc1ccc(OCCN2CCCC2)cc1 | < 4.00 | < 4.00 | < 4.00 | < 4.00 | < 4.00
5 | CS(=O)(=O)c1cccc(Oc2ccc(OCCN3CCCC3)cc2)c1 | < 4.00 | < 4.00 | < 4.00 | < 4.00 | < 4.00
6 | CS(=O)(=O)c1ccc(Oc2ccc(OCCN3CCCC3)cc2)cc1 | < 4.00 | < 4.00 | < 4.00 | < 4.00 | < 4.00
7 | CS(=O)(=O)c1ccc(Oc2ccc(OCCN3CCCC3)cc2)c([N+](=O)[O-])c1 | < 4.00 | < 4.00 | < 4.00 | < 4.00 | < 4.00
8 | c1cnc(Oc2ccc(OCCN3CCCC3)cc2)cn1 | < 4.00 | < 4.00 | 4.21 | < 4.00 | 5.37
9 | O=[N+]([O-])c1cccnc1Oc1ccc(OCCN2CCCC2)cc1 | < 4.00 | < 4.00 | < 4.00 | 4.47 | 5.60
10 | FC(F)(F)c1cccc(Oc2ccc(OCCN3CCCC3)cc2)c1 | < 4.00 | < 4.00 | < 4.00 | < 4.00 | 6.27
11 | CS(=O)(=O)N(c1ccccc1Oc1ccc(OCCN2CCCC2)cc1)S(C)(=O)=O | < 4.00 | < 4.00 | < 4.00 | < 4.00 | < 4.00
12 | CS(=O)(=O)N(c1cccc(Oc2ccc(OCCN3CCCC3)cc2)c1)S(C)(=O)=O | < 4.00 | < 4.00 | < 4.00 | < 4.00 | < 4.00
13 | CS(=O)(=O)Nc1ccc(Oc2ccc(OCCN3CCCC3)cc2)cc1 | < 4.00 | < 4.00 | < 4.00 | 5.68 | 5.47
14 | CN(c1ccccc1Oc1ccc(OCCN2CCCC2)cc1)S(C)(=O)=O | < 4.00 | < 4.00 | 4.04 | < 4.00 | < 4.00
15 | CS(=O)(=O)Nc1ccc([N+](=O)[O-])cc1Oc1ccccc1 [NIMESULIDE] | – | – | – | < 4.00 | < 4.00

Other lines, results leading:

Row | pIC50 [1] | pIC50 [2] | pIC50 [3] | pIC50 [4] | pIC50 [5] | SMILES
16 | < 4.00 | < 4.00 | < 4.00 | 6.11 | – | c1ccc(Oc2ccc(OCCN3CCCC3)cc2)cc1
17 | 4.89 | < 4.00 | < 4.00 | 5.85 | 6.33 | O=[N+]([O-])c1cccc(Oc2ccc(OCCN3CCCC3)cc2)c1
18 | < 4.00 | < 4.00 | 4.46 | 6.74 | 6.11 | c1ccc(Oc2ccc(OCCN3CCCC3)cc2)nc1
19 | < 4.00 | < 4.00 | < 4.00 | 6.17 | 6.24 | c1cc(Oc2ccc(OCCN3CCCC3)cc2)ccn1
20 | 5.30 | < 4.00 | 4.38 | 6.14 | 6.66 | FC(F)(F)c1ccccc1Oc1ccc(OCCN2CCCC2)cc1
21 | < 4.00 | < 4.00 | < 4.00 | 5.70 | 6.41 | FC(F)(F)c1ccc(Oc2ccc(OCCN3CCCC3)cc2)cc1
22 | < 4.00 | < 4.00 | < 4.00 | 6.00 | 7.10 | Fc1ccc(Oc2ccc(OCCN3CCCC3)cc2)cc1
23 | 4.66 | < 4.00 | < 4.00 | 6.14 | 7.40 | Clc1ccc(Oc2ccc(OCCN3CCCC3)cc2)cc1
24 | 5.29 | < 4.00 | < 4.00 | 6.54 | 6.96 | Brc1ccc(Oc2ccc(OCCN3CCCC3)cc2)cc1
25 | < 4.00 | < 4.00 | < 4.00 | 6.96 | 6.20 | Nc1ccccc1Oc1ccc(OCCN2CCCC2)cc1
26 | < 4.00 | < 4.00 | < 4.00 | 6.01 | 6.16 | Nc1cccc(Oc2ccc(OCCN3CCCC3)cc2)c1
27 | < 4.00 | 5.72 | 4.44 | 7.54 | 6.49 | Nc1ccc(Oc2ccc(OCCN3CCCC3)cc2)cc1
